A short description of this series: Apparent half-life of the terminal disposition phase in C57BL/6 mouse plasma at 23.4 mg/kg, po administered as single dose measured 24 hrs by UPLC-MS/MS analysis. The settings on record: read-out: t1/2 lambda z (converted). The class given is ADME, organism-based. The gist of the method: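 15 animals dosed, 3 killed at each of 1, 2, 4, 6 and 24 h. Plasma and brain homogenate (ammonium formate, acidified organic extraction) assayed by UPLC-MS/MS, brain ng/g taken as ng/mL. Noncompartmental parameters exclude values above/below quantification limit or undetected. Kp = AUClast brain/plasma.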

For `CN(CC(=O)O)[C@H](CC#N)Cc1ccc(OCc2ccc(Cl)c(Cl)c2)cc1`, the half-life is 2.93 h.

These data come from ChEMBL document CHEMBL4229446, “Development of Novel Monoamine Oxidase-B (MAO-B) Inhibitors with Reduced Blood-Brain Barrier Permeability for the Potential Management of Noncentral Nervous System (CNS) Diseases” (J Med Chem, 2018).
